Results on 16 compounds are retold here after ChEMBL document CHEMBL4033671, “Synthesis and biological evaluation of N-(carbobenzyloxy)-l-phenylalanine and N-(carbobenzyloxy)-l-aspartic acid-β-benzyl ester derivatives as potent topoisomerase IIα inhibitors” (Bioorg Med Chem, 2017).

The target of experiment [1] is T1, DNA topoisomerase 1 (Homo sapiens) (UniProt P11387).
T1 sequence (whole entry): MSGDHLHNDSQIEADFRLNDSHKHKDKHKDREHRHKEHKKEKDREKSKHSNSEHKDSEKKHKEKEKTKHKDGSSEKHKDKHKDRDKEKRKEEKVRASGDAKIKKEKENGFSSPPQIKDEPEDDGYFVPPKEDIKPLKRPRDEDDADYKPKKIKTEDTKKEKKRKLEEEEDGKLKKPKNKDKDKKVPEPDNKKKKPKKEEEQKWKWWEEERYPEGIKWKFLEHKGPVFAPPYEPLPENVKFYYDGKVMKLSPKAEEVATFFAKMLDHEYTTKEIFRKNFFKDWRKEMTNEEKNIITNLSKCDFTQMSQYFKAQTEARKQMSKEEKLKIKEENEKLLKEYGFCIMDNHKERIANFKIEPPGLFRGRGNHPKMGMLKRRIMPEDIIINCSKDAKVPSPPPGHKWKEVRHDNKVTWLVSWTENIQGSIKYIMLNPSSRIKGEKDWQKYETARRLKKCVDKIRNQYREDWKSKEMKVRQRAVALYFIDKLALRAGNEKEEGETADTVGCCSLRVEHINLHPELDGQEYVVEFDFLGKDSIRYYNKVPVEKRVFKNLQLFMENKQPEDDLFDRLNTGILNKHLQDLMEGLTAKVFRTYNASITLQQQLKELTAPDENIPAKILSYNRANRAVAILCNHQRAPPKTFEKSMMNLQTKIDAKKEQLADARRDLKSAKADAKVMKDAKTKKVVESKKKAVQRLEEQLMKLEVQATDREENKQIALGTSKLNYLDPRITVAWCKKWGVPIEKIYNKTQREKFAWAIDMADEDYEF
Put plainly: Inhibition of human recombinant topoisomerase-1 assessed as decrease in relaxation of supercoiled DNA pBR322 at 20 uM after 30 mins by ethidium bromide staining-based agarose gel electrophoresis relative to control. An outline of the steps: (§1)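 Relaxation of 500 ng supercoiled pBR322 by 1 unit human topoisomerase I or IIα in reaction buffer, with or without compound (100 µM; 20 µM for selected compounds). Incubated 37 °C for 30 min, stopped with 0.77% SDS/77 mM EDTA. Products run on 1% agarose in TBE at 83 V for 60 min, stained 30 min in ethidium bromide (0.5 µg/mL), imaged under UV; percent inhibition recorded.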

The test system of experiment [2] is MCF7. Put plainly: Antiproliferative activity against human MCF7 cells after 48 hrs by MTT assay. Type of experiment: functional, cell-based. Particulars: MCF7, 48 h. An outline of the steps:
(§2)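 Cells seeded at 5×10⁴ per well, left 12 h, then exposed to serial dilutions (final 0, 5.0, 10.0, 20.0, 40.0, 80.0, 100.0 µM) for 48 h. MTT (5.0 mg/mL stock, 10 µL) added for 4 h, formazan dissolved in DMSO, absorbance read at 490 nm. Inhibition = (1−A_treatment/A_control)×100%; IC50 is the concentration giving 50% growth inhibition. Triplicate wells, at least three independent experiments, mean ± SD.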

Experiment [3] has as its target T1, DNA topoisomerase 1 (Homo sapiens). The experiment is described as follows: Inhibition of human recombinant topoisomerase-1 assessed as decrease in relaxation of supercoiled DNA pBR322 at 100 uM after 30 mins by ethidium bromide staining-based agarose gel electrophoresis relative to control. Put shortly:
as §1

Experiment [4] relates to HeLa. Put plainly: Antiproliferative activity against human HeLa cells after 48 hrs by MTT assay. Type of experiment: functional, cell-based. An outline of the steps: as §2
A general note: Formazan colour is commonly taken as a measure of viable cells.

In experiment [5] the test system is A549. The experiment is described as follows: Antiproliferative activity against human A549 cells after 48 hrs by MTT assay. It is filed as functional, cell-based. To be noted: A549, 48 h. Put shortly:
as §2

Experiment [6] deals with T2, DNA topoisomerase 2-alpha (Homo sapiens, UniProt P11388). Put plainly: Inhibition of human recombinant topoisomerase-2alpha expressed in Escherichia coli assessed as decrease in relaxation of supercoiled DNA pBR322 at 20 uM after 30 mins by ethidium bromide staining-based agarose gel electrophoresis relative to control. Put shortly: as §1
T2 sequence (P11388 whole entry): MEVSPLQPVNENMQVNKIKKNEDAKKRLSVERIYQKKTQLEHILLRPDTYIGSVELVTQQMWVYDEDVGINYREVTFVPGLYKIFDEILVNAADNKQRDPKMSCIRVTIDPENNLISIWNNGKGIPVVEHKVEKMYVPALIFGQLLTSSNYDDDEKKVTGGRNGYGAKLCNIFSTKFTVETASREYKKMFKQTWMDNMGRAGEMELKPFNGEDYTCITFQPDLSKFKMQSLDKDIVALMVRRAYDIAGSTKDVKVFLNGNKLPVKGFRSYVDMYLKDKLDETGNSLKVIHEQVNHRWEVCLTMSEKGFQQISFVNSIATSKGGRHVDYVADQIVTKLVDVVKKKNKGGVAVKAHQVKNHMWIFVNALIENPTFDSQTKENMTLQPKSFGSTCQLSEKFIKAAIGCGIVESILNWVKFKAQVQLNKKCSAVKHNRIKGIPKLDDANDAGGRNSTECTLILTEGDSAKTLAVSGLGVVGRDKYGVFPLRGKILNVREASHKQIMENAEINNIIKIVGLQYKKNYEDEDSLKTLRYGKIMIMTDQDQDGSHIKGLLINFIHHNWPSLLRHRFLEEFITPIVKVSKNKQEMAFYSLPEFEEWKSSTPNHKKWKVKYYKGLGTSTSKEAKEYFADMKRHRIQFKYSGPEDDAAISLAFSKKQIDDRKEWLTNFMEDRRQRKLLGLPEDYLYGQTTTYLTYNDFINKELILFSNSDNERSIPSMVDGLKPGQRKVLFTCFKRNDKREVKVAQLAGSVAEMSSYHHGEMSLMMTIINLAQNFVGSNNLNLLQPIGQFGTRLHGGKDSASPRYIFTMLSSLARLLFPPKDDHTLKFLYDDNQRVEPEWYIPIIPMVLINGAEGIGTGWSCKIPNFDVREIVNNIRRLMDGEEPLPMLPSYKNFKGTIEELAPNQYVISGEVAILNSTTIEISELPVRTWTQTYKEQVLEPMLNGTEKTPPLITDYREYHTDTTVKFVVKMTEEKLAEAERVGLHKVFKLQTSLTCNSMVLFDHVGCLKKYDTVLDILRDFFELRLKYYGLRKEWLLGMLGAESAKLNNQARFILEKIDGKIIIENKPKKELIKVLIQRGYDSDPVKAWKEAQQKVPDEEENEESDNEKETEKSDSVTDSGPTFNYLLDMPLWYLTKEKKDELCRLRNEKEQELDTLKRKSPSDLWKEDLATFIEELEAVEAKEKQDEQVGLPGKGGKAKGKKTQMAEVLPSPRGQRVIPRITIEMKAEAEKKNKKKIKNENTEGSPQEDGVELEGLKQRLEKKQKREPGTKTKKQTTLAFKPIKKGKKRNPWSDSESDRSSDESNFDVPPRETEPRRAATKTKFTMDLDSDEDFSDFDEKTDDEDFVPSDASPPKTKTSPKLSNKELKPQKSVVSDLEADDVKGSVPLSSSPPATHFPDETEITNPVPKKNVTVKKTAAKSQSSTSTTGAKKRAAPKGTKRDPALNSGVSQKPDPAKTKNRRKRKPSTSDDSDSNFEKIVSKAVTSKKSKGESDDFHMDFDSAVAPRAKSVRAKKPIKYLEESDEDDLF
Experiment [7] relates to MGC-803. The experiment is described as follows: Antiproliferative activity against human MGC803 cells after 48 hrs by MTT assay. Type of experiment: functional, cell-based. Particulars: MGC-803, 48 h. An outline of the steps: as §2
Experiment [8] addresses T2, DNA topoisomerase 2-alpha. The experiment is described as follows: Inhibition of human recombinant topoisomerase-2alpha expressed in Escherichia coli assessed as decrease in relaxation of supercoiled DNA pBR322 at 100 uM after 30 mins by ethidium bromide staining-based agarose gel electrophoresis relative to control. Put shortly: as §1
For experiment [9], the target named is T2, DNA topoisomerase 2-alpha. Put plainly: Inhibition of human recombinant topoisomerase-2alpha expressed in Escherichia coli assessed as decrease in relaxation of supercoiled DNA pBR322 after 30 mins by ethidium bromide staining-based agarose gel electrophoresis. Put shortly: as §1

By inhibition is commonly meant the drop in the measured response relative to a control, in per cent. Broadly, the IC50 is the concentration at which inhibition is half-maximal. For the compound `CCC(=O)OC[C@H](Cc1ccccc1)NC(=O)[C@H](CC(=O)OCc1ccccc1)NC(=O)OCc1ccccc1`, the inhibition is -0% in experiment [1], 45.2% in experiment [3], 19.7% in experiment [6] and 63.8% in experiment [8]. The IC50 is 40.6 µM in experiment [2], 49.9 µM in experiment [4], above 50 µM in experiment [5] and above 50 µM in experiment [7].
As to `CCC(=O)OC[C@H](Cc1ccccc1)NC(=O)[C@H](Cc1ccccc1)NC(=O)OCc1ccccc1`, the IC50 in [2], in experiment [4], in [5] and in experiment [7] was above 50 µM in each case. Moreover, the inhibition in experiment [3] is -0%; in experiment [6], 45.6%; in experiment [8] it was 86.1%.
Turning to `Cc1ccccc1C(=O)OC[C@H](Cc1ccccc1)NC(=O)[C@H](CC(=O)OCc1ccccc1)NC(=O)OCc1ccccc1`, the IC50 is 41.7 µM in experiment [2], 44.7 µM in experiment [4], above 50 µM in experiment [5] and above 50 µM in [7]. Moreover, the results for the inhibition in experiment [3] and in [8] were -0% and 28.2%, respectively.
Take `O=C(C[C@H](NC(=O)OCc1ccccc1)C(=O)N[C@H](COC(=O)c1ccccc1Cl)Cc1ccccc1)OCc1ccccc1`: the IC50 in experiment [2], in experiment [4], in experiment [5] and in experiment [7] was above 50 µM each time. Also, the inhibition was -0% in experiment [3] and 41.4% in experiment [8].
With `O=C(N[C@@H](Cc1ccccc1)C(=O)N[C@H](COC(=O)c1ccccc1)Cc1ccccc1)OCc1ccccc1`, the inhibition in experiment [1] is -0%; in [3] it was 29.5%; in experiment [6] it was 25.6%; in experiment [8], 75.7%. The IC50 was found to be 41.1 µM in experiment [2], 30.2 µM in experiment [4], 48.8 µM in experiment [5] and 38.7 µM in experiment [7].
For `COc1ccc(C(=O)OC[C@H](Cc2ccccc2)NC(=O)[C@H](CC(=O)OCc2ccccc2)NC(=O)OCc2ccccc2)cc1OC`, the inhibition in experiment [1] was -0%; in experiment [3], 20.2%; in experiment [6], 49.8%; in experiment [8] it was 84.6%. In addition, the IC50 in experiment [2] is 27.9 µM; in [4], 39.6 µM; in [5], 47.6 µM; in experiment [7] it was 42.3 µM.
For the compound `O=C(C[C@H](NC(=O)OCc1ccccc1)C(=O)N[C@H](COC(=O)c1ccc(Cl)cc1)Cc1ccccc1)OCc1ccccc1`, the IC50 was found to be 22.1 µM in experiment [2], 17.6 µM in experiment [4], 29.9 µM in experiment [5] and 28.1 µM in [7]. In addition, the inhibition was found to be 9.5% in experiment [3], 51.2% in [6] and 92.9% in [8].
As for `CC(=O)OC[C@H](Cc1ccccc1)NC(=O)[C@H](CC(=O)OCc1ccccc1)NC(=O)OCc1ccccc1`, the inhibition is -0% in experiment [1], 15% in [3] and 6.7% in experiment [8]. The IC50 was 47.1 µM in experiment [2], above 50 µM in [4], above 50 µM in [5] and above 50 µM in experiment [7].
For `O=C(O)C[C@H](NC(=O)OCc1ccccc1)C(=O)O`, the IC50 in experiment [9] stood at 27 µM.
For the compound `Cc1ccccc1C(=O)OC[C@H](Cc1ccccc1)NC(=O)[C@H](Cc1ccccc1)NC(=O)OCc1ccccc1`, the IC50 in [2] was 39.2 µM; in experiment [4] it was 39.4 µM; in experiment [5] it was above 50 µM; in experiment [7] it was 42.8 µM. For the same compound, the results for the inhibition in experiment [3], in experiment [6] and in experiment [8] were 7.3%, 42.1% and 62.8%, respectively.
`O=C(C[C@H](NC(=O)OCc1ccccc1)C(=O)N[C@H](COC(=O)c1ccccc1)Cc1ccccc1)OCc1ccccc1`: the IC50 in experiment [2] is 40 µM; in experiment [4], 27.9 µM; in [5], 46 µM; in experiment [7] it was 32.5 µM. Besides, the inhibition in experiment [3] is -0%; in [6], 20.1%; in [8], 68.4%.
Turning to `O=C(N[C@@H](Cc1ccccc1)C(=O)N[C@H](COC(=O)c1ccc(Cl)cc1)Cc1ccccc1)OCc1ccccc1`, the IC50 in experiment [2] came out at 36.2 µM; in experiment [4], 22.6 µM; in experiment [5] it was 42.4 µM; in [7], 38.4 µM. The results for the inhibition in experiment [3] and in experiment [8] were -0% and 3.2%, respectively.
As to `O=C(N[C@@H](Cc1ccccc1)C(=O)N[C@H](COC(=O)c1ccccc1Cl)Cc1ccccc1)OCc1ccccc1`, the IC50 is 43 µM in experiment [2], above 50 µM in experiment [4], above 50 µM in experiment [5] and 43.1 µM in experiment [7]. Also, the inhibition in experiment [3] is -0%; in experiment [8], 4.1%.
`COc1ccc(C(=O)OC[C@H](Cc2ccccc2)NC(=O)[C@H](Cc2ccccc2)NC(=O)OCc2ccccc2)cc1OC`: the 50% inhibitory concentration (IC50) in [2] is 41.5 µM; in [4] it was 34.5 µM; in experiment [5], above 50 µM; in [7], 40.3 µM. Further, the inhibition in experiment [3] turned out to be 5.4%; in experiment [6], 28.1%; in [8] it was 83.2%.
`COc1cc([C@@H]2c3cc4c(cc3[C@@H](O[C@@H]3O[C@@H]5CO[C@@H](C)O[C@H]5[C@H](O)[C@H]3O)[C@H]3COC(=O)[C@H]23)OCO4)cc(OC)c1O` [ETOPOSIDE]: the IC50 stood at 24 µM in experiment [2], 15.9 µM in experiment [4], 19.8 µM in [5] and 20.9 µM in experiment [7].
For `CC[C@@]1(O)C(=O)OCc2c1cc1n(c2=O)Cc2cc3ccccc3nc2-1` [CAMPTOTHECIN], the IC50 is 28.7 µM in [2], 10.1 µM in experiment [4], 13.6 µM in experiment [5] and 9.45 µM in experiment [7].
